This is an account of results in ChEMBL document CHEMBL3352510, “Anti-Inflammatory Spirostanol and Furostanol Saponins from Solanum macaonense” (J Nat Prod, 2014).

The subject of data set [1] is Neutrophil. Description: Inhibition of FMLP/CB-stimulated superoxide production in human neutrophils preincubated for 5 mins before FMLP/CB treatment by spectrophotometry. Format: functional, cell-based. The gist of the method: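 Neutrophils equilibrated with ferricytochrome c (0.5 mg/mL) and 1 mM Ca2+ at 37 °C for 2 min, treated with compound for 5 min, primed with cytochalasin B (1 μg/mL) for 3 min, then stimulated with FMLP 100 nM for 10 min. IC50 given as mean ± SEM, n = 3 or 4. Diphenyleneiodonium as positive control.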

Data set [2] is described as follows: Cytotoxicity against human neutrophils assessed as reduction in cell viability up to 10 uM by LDH release assay. In kind it is cell-based. The following applies: neutrophil. The gist of the method: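 Neutrophils held in Ca2+-free HBSS, pH 7.4, at 4 °C before use. Compounds tested up to 10 μM. Membrane damage scored as LDH in cell-free medium, expressed as a percentage of total LDH release.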
(LDH in the medium is a marker of cell lysis.)

The test system of data set [3] is Neutrophil. Description: Inhibition of FMLP/CB-stimulated elastase release in human neutrophils preincubated for 5 mins before FMLP/CB treatment using MeO-Suc-Ala-Ala-Pro-Val-pnitroanilide by spectrophotometry. In kind it is functional, cell-based. The gist of the method:
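Neutrophils, after hypotonic lysis of erythrocytes, kept in Ca2+-free HBSS pH 7.4. Equilibrated 2 min at 37 °C with MeO-Suc-Ala-Ala-Pro-Val-p-nitroanilide (100 μM), given compound for 5 min, then activated with FMLP 100 nM plus cytochalasin B 0.5 μg/mL. Absorbance at 405 nm tracked continuously and expressed as percent of drug-free activated control. IC50 reported as mean ± SEM, n = 3 or 4. Sivelestat as positive control.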

The test system of the next data set is RBL-2H3. Nature of the data set: Anti-inflammatory activity in rat RBL2H3 cells assessed as inhibition of beta-hexosaminidase release at 1 to 64 uM after 48 hrs by degranulation assay relative to control. In kind it is functional, cell-based. The gist of the method: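 RBL-2H3 cells grown in DMEM/F12 with 10% FBS, seeded at 10^4 cells/well, exposed to compound (0, 1, 4, 16, 64 μM) for 48 h. Sensitized overnight with anti-DNP IgE ([…]), washed in Tyrode's buffer, then challenged with DNP-BSA (0.1 μg/mL) for 1 h. Reaction stopped on ice. Supernatant incubated 1 h with p-nitrophenyl-N-acetyl-D-glucosaminide (0.1 M, citrate buffer), stopped with bicarbonate, read at 405 nm. Release % = (sample − background)/(total lysate − background) × 100. Dexamethasone 100 nM as positive control.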

Data set [4] can be described thus: Cytotoxicity against rat RBL2H3 cells assessed as reduction in cell viability by MTT assay. In kind it is cell-based. The settings on record: rbl-2h3. The gist of the method:
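Viability of RBL-2H3 cells by MTT, run alongside the degranulation assay. Cells cultured in DMEM/F12 with 10% FBS and exposed to compound at 0–64 μM.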
(In general: Formazan colour is commonly taken as a measure of viable cells.)

Data set [5] is described as follows: Antidegranulation activity in rat RBL2H3 cells assessed as inhibition of DNP-BSA-stimulated beta-hexosaminidase release.

Active and inactive are the calls of the source. The calls are words filed in the database; no cut-off is given here. A value given as a limit tells only on which side of the number the result lay.

Consider `C[C@@H]1CC[C@@]2(OC1)O[C@H]1C[C@H]3[C@@H]4C[C@H](O[C@@H]5O[C@H](C)[C@@H](O)[C@H](O)[C@H]5O)[C@H]5C[C@@H](O)CC[C@]5(C)[C@H]4CC[C@]3(C)[C@H]1[C@@H]2C`, for which the values for the 50% inhibitory concentration (IC50) in the data set on Neutrophil [1] and in the data set on Neutrophil [3] were 7 µM and 3.7 µM, respectively. Further, the Activity result in data set [2] is reported as “Non-toxic”. Regarding `C[C@@H]1CC[C@@]2(OC1)O[C@H]1C[C@H]3[C@@H]4C[C@H](O)[C@H]5C[C@@H](O)CC[C@]5(C)[C@H]4CC[C@]3(C)[C@H]1[C@@H]2C` [CHLOROGENIN], the half-maximal inhibitory concentration (IC50) (usually the midpoint of a concentration-inhibition curve) with Neutrophil [1] is 6.1 µM; with Neutrophil [3], more than 10 µM.

As for `CO[C@]1(CC[C@@H](C)CO[C@@H]2O[C@H](CO)[C@@H](O)[C@H](O)[C@H]2O)O[C@H]2C[C@H]3[C@@H]4C[C@H](O[C@@H]5O[C@H](C)[C@@H](O)[C@H](O[C@@H]6OC[C@@H](O)[C@H](O)[C@H]6O)[C@H]5O)[C@H]5C[C@@H](O)CC[C@]5(C)[C@H]4CC[C@]3(C)[C@H]2[C@@H]1C`, the IC50 with Neutrophil [1] was more than 10 µM.

As for `C[C@@H]1CC[C@@]2(OC1)O[C@H]1C[C@H]3[C@@H]4C[C@H](O)[C@H]5C[C@@H](O[C@@H]6O[C@H](CO)[C@@H](O[C@H]7O[C@@H](C)[C@H](O)[C@@H](O)[C@H]7O)[C@H](O)[C@H]6O[C@H]6O[C@@H](C)[C@H](O)[C@@H](O)[C@H]6O)CC[C@]5(C)[C@H]4CC[C@]3(C)[C@H]1[C@@H]2C`, the concentration for half-maximal inhibition (IC50) in the data set on Neutrophil [1] is more than 10 µM.

Turning to `CO[C@]1(CC[C@@H](C)CO[C@@H]2O[C@H](CO)[C@@H](O)[C@H](O)[C@H]2O)O[C@H]2C[C@H]3[C@@H]4C[C@H](O[C@@H]5O[C@H](C)[C@@H](O)[C@H](O[C@@H]6OC[C@@H](O)[C@H](O)[C@H]6O)[C@H]5O)[C@H]5CC(=O)CC[C@]5(C)[C@H]4CC[C@]3(C)[C@H]2[C@@H]1C`, in the data set with Neutrophil [1], the IC50 is more than 10 µM. For the compound `CC1=C(CC[C@@H](C)CO[C@@H]2O[C@H](CO)[C@@H](O)[C@H](O)[C@H]2O)O[C@H]2C[C@H]3[C@@H]4C[C@H](O[C@@H]5O[C@H](C)[C@@H](O)[C@H](O[C@@H]6OC[C@@H](O)[C@H](O)[C@H]6O)[C@H]5O)[C@H]5C[C@@H](O)CC[C@]5(C)[C@H]4CC[C@]3(C)[C@@H]12`, the half-inhibitory concentration (IC50) in the data set on Neutrophil [1] is more than 10 µM. Regarding `C[C@H](CC[C@@]1(O)O[C@H]2C[C@H]3[C@@H]4C[C@H](O)[C@H]5C[C@@H](O[C@@H]6O[C@H](CO)[C@@H](O)[C@H](O)[C@H]6O)CC[C@]5(C)[C@H]4CC[C@]3(C)[C@H]2[C@@H]1C)CO[C@@H]1O[C@H](CO)[C@@H](O)[C@H](O)[C@H]1O`, the 50% inhibitory concentration (IC50) in the data set with Neutrophil [1] is more than 10 µM. `C[C@@H]1CC[C@@]2(OC1)O[C@H]1C[C@H]3[C@@H]4C[C@H](O[C@@H]5O[C@H](C)[C@@H](O)[C@H](O)[C@H]5O)[C@H]5C[C@@H](O[C@@H]6O[C@H](CO)[C@@H](O)[C@H](O)[C@H]6O)CC[C@]5(C)[C@H]4CC[C@]3(C)[C@H]1[C@@H]2C` gave a half-inhibitory concentration (IC50) in the data set on Neutrophil [1] of more than 10 µM. The compound `c1ccc2c(c1)[I+]c1ccccc1-2` [DIPHENYLENEIODONIUM] returned an IC50 in the data set with Neutrophil [1] of 0.8 µM. Turning to `C[C@@H]1CC[C@@]2(OC1)O[C@H]1C[C@H]3[C@@H]4C[C@H](O[C@@H]5OC[C@@H](O)[C@H](O[C@@H]6OC[C@@H](O)[C@H](O)[C@H]6O)[C@H]5O)[C@H]5C[C@@H](O)CC[C@]5(C)[C@H]4CC[C@]3(C)[C@H]1[C@@H]2C`, the outcome in the data set on RBL-2H3 was inactive. The Activity entry was “Active” in data set [4] and “Non-toxic” in data set [2]. Besides, the IC50 in the data set with Neutrophil [1] was more than 10 µM; with Neutrophil [3] it was 4.2 µM.

For the compound `C[C@H]1CO[C@@]2(O[C@H]3C[C@H]4[C@@H]5C[C@H](O[C@@H]6O[C@H](C)[C@@H](O)[C@H](O[C@@H]7OC[C@@H](O)[C@H](O)[C@H]7O)[C@H]6O)[C@H]6C[C@@H](O)CC[C@]6(C)[C@H]5CC[C@]4(C)[C@H]3[C@@H]2C)[C@@H](O)C1`, the IC50 with Neutrophil [1] was more than 10 µM. For `C[C@H](C/C=C1/O[C@H]2C[C@H]3[C@@H]4C[C@H](O[C@@H]5O[C@H](C)[C@@H](O)[C@H](O[C@@H]6OC[C@@H](O)[C@H](O)[C@H]6O)[C@H]5O)[C@H]5C[C@@H](O)CC[C@]5(C)[C@H]4CC[C@]3(C)[C@H]2[C@@]1(C)O)CO[C@@H]1O[C@H](CO)[C@@H](O)[C@H](O)[C@H]1O`, the half-inhibitory concentration (IC50) in the data set on Neutrophil [1] was more than 10 µM. As to `C[C@@H]1CC[C@@]2(OC1)O[C@H]1C[C@H]3[C@@H]4C[C@H](O[C@@H]5OC[C@@H](O)[C@H](O)[C@H]5O)[C@H]5C[C@@H](O)CC[C@]5(C)[C@H]4CC[C@]3(C)[C@H]1[C@@H]2C`, the results for the IC50 in the data set with Neutrophil [1] and in the data set on Neutrophil [3] were 7.6 µM and 4.4 µM, respectively. Moreover, the Activity entry in data set [2] was “Non-toxic”. For `CC(C)(C)C(=O)Oc1ccc(S(=O)(=O)Nc2ccccc2C(=O)NCC(=O)O)cc1` [SIVELESTAT], in the data set with Neutrophil [3], half-maximal inhibition (IC50) required 50 µM. With `CC1=C(C(O)C[C@@H](C)CO[C@@H]2O[C@H](CO)[C@@H](O)[C@H](O)[C@H]2O)O[C@H]2C[C@H]3[C@@H]4C[C@H](O[C@@H]5O[C@H](C)[C@@H](O)[C@H](O[C@@H]6OC[C@@H](O)[C@H](O)[C@H]6O)[C@H]5O)[C@H]5C[C@@H](O)CC[C@]5(C)[C@H]4CC[C@]3(C)[C@@H]12` (stereo partly specified), the IC50 in the data set with Neutrophil [1] was more than 10 µM.

With `C[C@H](CC[C@@]1(O)O[C@H]2C[C@H]3[C@@H]4C[C@H](O[C@@H]5O[C@H](C)[C@@H](O)[C@H](O)[C@H]5O)[C@H]5C[C@@H](O[C@@H]6O[C@H](CO)[C@@H](O)[C@H](O)[C@H]6O)CC[C@]5(C)[C@H]4CC[C@]3(C)[C@H]2[C@@H]1C)CO[C@@H]1O[C@H](CO)[C@@H](O)[C@H](O)[C@H]1O`, in the data set with Neutrophil [1], the IC50 is more than 10 µM. In the case of `C[C@@H]1CC[C@@]2(OC1)O[C@H]1C[C@H]3[C@@H]4C[C@H](O[C@@H]5O[C@H](C)[C@@H](O)[C@H](O[C@@H]6OC[C@@H](O)[C@H](O)[C@H]6O)[C@H]5O)[C@H]5C[C@@H](O)CC[C@]5(C)[C@H]4CC[C@]3(C)[C@H]1[C@@H]2C`, the 50% inhibitory concentration (IC50) amounted to 4 µM in the data set on Neutrophil [1] and 1 µM in the data set with Neutrophil [3]. Take `C[C@@H]1CC[C@@]2(OC1)O[C@H]1C[C@H]3[C@@H]4C[C@H](O[C@@H]5O[C@H](C)[C@@H](O)[C@H](O[C@@H]6OC[C@@H](O)[C@H](O)[C@H]6O)[C@H]5O)[C@H]5CC(=O)CC[C@]5(C)[C@H]4CC[C@]3(C)[C@H]1[C@@H]2C`: the outcome with RBL-2H3 was inactive. Further, the inhibition of degranulation in data set [5] is more than 90%. Also, the figures for the IC50 with Neutrophil [1] and in the data set with Neutrophil [3] were more than 10 µM and 3.2 µM, respectively. The Activity result in data set [2] is given as “Non-toxic”.

For the compound `C[C@H](CC[C@@]1(O)O[C@H]2C[C@H]3[C@@H]4C[C@H](O[C@@H]5O[C@H](C)[C@@H](O)[C@H](O[C@@H]6OC[C@@H](O)[C@H](O)[C@H]6O)[C@H]5O)[C@H]5C[C@@H](O)CC[C@]5(C)[C@H]4CC[C@]3(C)[C@H]2[C@@H]1C)CO[C@@H]1O[C@H](CO)[C@@H](O)[C@H](O)[C@H]1O`, the IC50 in the data set with Neutrophil [1] was more than 10 µM. Same read-out and setting: for `C[C@@H]1CC[C@@]2(OC1)O[C@H]1C[C@H]3[C@@H]4C[C@H](O[C@@H]5O[C@H](CO)[C@@H](O)[C@H](O)[C@H]5O)[C@H]5C[C@@H](O)CC[C@]5(C)[C@H]4CC[C@]3(C)[C@H]1[C@@H]2C` the value was more than 10 µM; for `C[C@H](CC[C@@]1(O)O[C@H]2C[C@H]3[C@@H]4C[C@H](O)[C@H]5C[C@@H](O[C@@H]6O[C@H](CO)[C@@H](O)[C@H](O)[C@H]6O[C@@H]6O[C@@H](C)[C@H](O)[C@@H](O)[C@H]6O)CC[C@]5(C)[C@H]4CC[C@]3(C)[C@H]2[C@@H]1C)CO[C@@H]1O[C@H](CO)[C@@H](O)[C@H](O)[C@H]1O`, more than 10 µM. On to `CO[C@]1(CC[C@@H](C)CO[C@@H]2O[C@H](CO)[C@@H](O)[C@H](O)[C@H]2O)O[C@H]2C[C@H]3[C@@H]4C[C@H](O[C@@H]5OC[C@@H](O)[C@H](O[C@@H]6OC[C@@H](O)[C@H](O)[C@H]6O)[C@H]5O)[C@H]5C[C@@H](O)CC[C@]5(C)[C@H]4CC[C@]3(C)[C@H]2[C@@H]1C`, for which the IC50 in the data set with Neutrophil [1] is more than 10 µM.
